Measurements as given in ChEMBL document CHEMBL1275350, “First in class, potent, and orally bioavailable NADPH oxidase isoform 4 (Nox4) inhibitors for the treatment of idiopathic pulmonary fibrosis” (J Med Chem, 2010).

How the values were obtained:
[1] = target: T1, NADPH oxidase 4 (Homo sapiens, UniProt Q9NPH5); assay: Inhibition of human NOX4 overexpressed in T-REx-293 cell membrane assessed as ROS production by cell free assay in presence of NADPH; conditions: in the assay text read “T-REx-293 cell membrane” for “human PMN cell membrane”
T1 sequence (Q9NPH5 whole entry): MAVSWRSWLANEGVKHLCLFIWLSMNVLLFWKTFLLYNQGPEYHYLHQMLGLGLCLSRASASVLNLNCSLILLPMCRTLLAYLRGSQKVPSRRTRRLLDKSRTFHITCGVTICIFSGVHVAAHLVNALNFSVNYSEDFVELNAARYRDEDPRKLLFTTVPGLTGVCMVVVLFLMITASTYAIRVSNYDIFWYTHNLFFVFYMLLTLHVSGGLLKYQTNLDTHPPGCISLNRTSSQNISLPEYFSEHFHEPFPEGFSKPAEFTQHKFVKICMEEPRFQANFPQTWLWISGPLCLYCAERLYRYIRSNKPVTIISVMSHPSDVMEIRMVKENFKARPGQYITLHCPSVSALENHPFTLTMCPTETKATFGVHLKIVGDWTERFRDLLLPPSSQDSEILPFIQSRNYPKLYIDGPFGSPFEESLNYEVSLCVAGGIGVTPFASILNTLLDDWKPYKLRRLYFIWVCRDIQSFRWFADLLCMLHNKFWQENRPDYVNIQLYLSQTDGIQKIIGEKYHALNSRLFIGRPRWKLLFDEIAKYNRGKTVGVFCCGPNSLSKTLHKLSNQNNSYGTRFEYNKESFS
Outline: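 hNOX4 T-REx-293 cells induced with tetracycline (1 μg/mL, 24 h), sonicated in sucrose/NaCl/EGTA PBS buffer pH 7.4, membranes taken from a sucrose gradient. NADPH-triggered ROS measured by Amplex Red/HRP in PBS, with compound at 1 nM–100 μM, 20 min at 37 °C. Ki by Cheng-Prusoff from ≥3 triplicate experiments.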

[2] = test system: Mus musculus; assay: Toxicity in mouse up to 1000 mg/kg, po over 2 weeks; format: organism-based; parameters: dose 1000 mg/kg, route oral; conditions: in vivo, 336 h
Outline: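 Dose range finding in mice, given orally for 2 weeks at up to 1000 mg/kg.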

[3] = target: Protein kinase C beta type (Homo sapiens) (UniProt P05771); assay: Inhibition of human PKCbeta at 10 uM
Chain of Protein kinase C beta type (Homo sapiens) (P05771 2-671 limits assumed): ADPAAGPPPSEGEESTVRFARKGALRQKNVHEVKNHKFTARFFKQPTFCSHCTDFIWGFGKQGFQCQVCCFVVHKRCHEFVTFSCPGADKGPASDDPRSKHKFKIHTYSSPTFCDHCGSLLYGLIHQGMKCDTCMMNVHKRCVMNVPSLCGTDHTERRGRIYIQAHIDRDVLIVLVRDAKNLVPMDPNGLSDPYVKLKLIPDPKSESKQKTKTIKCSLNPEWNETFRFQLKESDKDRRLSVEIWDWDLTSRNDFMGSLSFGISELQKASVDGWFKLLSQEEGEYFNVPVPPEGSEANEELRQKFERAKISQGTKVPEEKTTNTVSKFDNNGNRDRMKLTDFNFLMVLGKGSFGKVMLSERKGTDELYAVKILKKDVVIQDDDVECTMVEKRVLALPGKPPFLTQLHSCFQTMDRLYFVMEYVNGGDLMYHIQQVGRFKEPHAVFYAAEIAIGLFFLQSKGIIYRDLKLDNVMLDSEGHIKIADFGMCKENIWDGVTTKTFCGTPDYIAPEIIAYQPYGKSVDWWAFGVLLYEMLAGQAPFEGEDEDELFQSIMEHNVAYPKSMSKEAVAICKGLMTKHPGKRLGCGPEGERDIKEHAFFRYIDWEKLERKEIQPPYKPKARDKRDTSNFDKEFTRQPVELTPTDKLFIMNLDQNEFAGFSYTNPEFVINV

[4] = Inhibition of potassium channel at 10 uM
[5] = Volume of distribution at steady state in Sprague-Dawley rat at 5 mg/kg, iv; format: ADME, organism-based; parameters: dose 5 mg/kg, route intravenous; conditions: in vivo, read-out: Vdss
Outline: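 Parallel design in male rats, three per group. Group 1: 5 mg/kg iv in EDPW (10% EtOH, 10% DMA, 30% PG, 50% water). Group 2: 10 mg/kg oral in aqueous 0.5% CMC with 0.25% Tween 20. Carotid cannula blood drawn up to 24 h. Plasma measured by LC/MS/MS (LLOQ 1.00 ng/mL), noncompartmental analysis.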

[6] = species: Rattus norvegicus; assay: Inhibition of rat AMPK at 10 uM
[7] = Cmax in Sprague-Dawley rat at 5 mg/kg, iv; format: ADME, organism-based; parameters: dose 5 mg/kg, route intravenous; conditions: in vivo
Outline: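 Parallel design with six male rats: three given 5 mg/kg iv in EDPW (10% EtOH, 10% DMA, 30% PG, 50% water), three given 10 mg/kg orally in aqueous 0.5% CMC with 0.25% Tween 20. Carotid cannula blood sampled up to 24 h. Plasma levels by LC/MS/MS (LLOQ 1.00 ng/mL). Noncompartmental analysis.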

[8] = target: Myeloperoxidase (Homo sapiens) (UniProt P05164); assay: Inhibition of human myeloperoxidase at 10 uM
Chain of Myeloperoxidase (Homo sapiens) (P05164 165-273 limits assumed): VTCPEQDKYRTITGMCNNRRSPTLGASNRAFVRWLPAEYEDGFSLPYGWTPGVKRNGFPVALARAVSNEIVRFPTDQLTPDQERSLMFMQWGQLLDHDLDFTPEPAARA
Chain of Myeloperoxidase (Homo sapiens) (P05164 279-745 limits assumed): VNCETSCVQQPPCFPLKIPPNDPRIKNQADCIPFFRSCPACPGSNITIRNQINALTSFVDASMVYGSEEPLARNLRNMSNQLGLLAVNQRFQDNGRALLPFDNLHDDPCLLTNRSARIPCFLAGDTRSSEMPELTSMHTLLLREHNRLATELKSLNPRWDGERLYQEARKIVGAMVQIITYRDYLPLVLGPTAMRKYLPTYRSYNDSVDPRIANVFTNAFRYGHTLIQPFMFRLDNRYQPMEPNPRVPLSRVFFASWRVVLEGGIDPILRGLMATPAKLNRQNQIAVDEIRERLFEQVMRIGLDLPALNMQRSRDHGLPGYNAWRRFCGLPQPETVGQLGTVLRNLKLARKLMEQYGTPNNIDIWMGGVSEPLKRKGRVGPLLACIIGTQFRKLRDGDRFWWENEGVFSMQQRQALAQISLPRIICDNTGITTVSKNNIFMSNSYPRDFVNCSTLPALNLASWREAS

[9] = Inhibition of chloride channel at 10 uM
[10] = target: NADPH oxidase 1 (Homo sapiens, UniProt Q9Y5S8); assay: Inhibition of human NOX1 overexpressed in […] cell membrane assessed as ROS production by cell free assay in presence of NADPH; conditions: in the assay text read “T-REx-CHO cell membrane” for “human PMN cell membrane”
Chain of NADPH oxidase 1 (Q9Y5S8 whole entry): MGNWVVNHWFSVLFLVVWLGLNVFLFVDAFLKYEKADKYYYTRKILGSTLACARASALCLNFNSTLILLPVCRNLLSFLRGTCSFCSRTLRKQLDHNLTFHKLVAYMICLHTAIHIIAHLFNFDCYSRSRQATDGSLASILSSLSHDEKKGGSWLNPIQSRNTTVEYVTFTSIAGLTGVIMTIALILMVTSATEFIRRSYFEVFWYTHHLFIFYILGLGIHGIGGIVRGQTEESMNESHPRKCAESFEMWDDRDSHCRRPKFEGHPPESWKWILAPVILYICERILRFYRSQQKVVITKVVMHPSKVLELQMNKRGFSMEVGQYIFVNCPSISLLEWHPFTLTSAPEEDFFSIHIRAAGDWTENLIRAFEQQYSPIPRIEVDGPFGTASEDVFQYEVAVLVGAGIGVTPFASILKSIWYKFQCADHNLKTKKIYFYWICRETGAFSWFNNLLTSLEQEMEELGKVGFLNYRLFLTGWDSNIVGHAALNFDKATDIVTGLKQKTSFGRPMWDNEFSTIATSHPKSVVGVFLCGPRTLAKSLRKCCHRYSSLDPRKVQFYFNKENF
Outline: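 Membranes from T-REx-CHO cells stably co-transfected with human NOX1, p22, NOXA1 and NOXO1, induced with tetracycline (1 μg/mL, 24 h), prepared on a 17/40% sucrose gradient. Incubated in PBS with Amplex Red, HRP and cofactors, then NADPH added. Compound at 1 nM–100 μM, 20 min at 37 °C. Ki by Cheng-Prusoff, at least three experiments in triplicate.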

[11] = target: Cytochrome P450 2D6 (Homo sapiens, UniProt P10635); assay: Inhibition of human CYP2D6; format: ADME
Outline: (§1)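 Recombinant human CYP isoforms with isoform-specific probe substrates and NADPH. Compound at 0.1–25 μM, final DMSO 0.3%. Metabolites measured by mass spectrometry, except CYP1A2, which used a fluorescent metabolite. IC50 derived from the decrease in metabolite formation compared with vehicle control.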

[12] = target: Cytochrome P450 2C19 (Homo sapiens, UniProt P33261); assay: Inhibition of human CYP2C19; format: ADME; outline: as §1
Chain of Cytochrome P450 2C19 (P33261 whole entry): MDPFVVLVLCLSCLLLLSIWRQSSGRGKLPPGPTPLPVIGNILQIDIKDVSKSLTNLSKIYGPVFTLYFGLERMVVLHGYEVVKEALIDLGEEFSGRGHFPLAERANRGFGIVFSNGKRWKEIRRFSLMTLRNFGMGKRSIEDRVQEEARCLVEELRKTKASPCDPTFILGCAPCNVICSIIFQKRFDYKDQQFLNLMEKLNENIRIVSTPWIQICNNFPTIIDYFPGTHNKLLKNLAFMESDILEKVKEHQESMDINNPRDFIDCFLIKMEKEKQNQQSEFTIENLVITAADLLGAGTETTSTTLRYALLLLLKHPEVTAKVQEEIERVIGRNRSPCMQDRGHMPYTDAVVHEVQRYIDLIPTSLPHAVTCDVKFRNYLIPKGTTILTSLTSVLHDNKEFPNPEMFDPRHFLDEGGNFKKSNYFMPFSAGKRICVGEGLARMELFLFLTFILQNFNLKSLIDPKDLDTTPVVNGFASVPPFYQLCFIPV

[13] = target: Mitogen-activated protein kinase kinase kinase 5 (Homo sapiens) (UniProt Q99683); assay: Inhibition of human ASK1 at 10 uM
Chain of Mitogen-activated protein kinase kinase kinase 5 (Homo sapiens) (Q99683 whole entry): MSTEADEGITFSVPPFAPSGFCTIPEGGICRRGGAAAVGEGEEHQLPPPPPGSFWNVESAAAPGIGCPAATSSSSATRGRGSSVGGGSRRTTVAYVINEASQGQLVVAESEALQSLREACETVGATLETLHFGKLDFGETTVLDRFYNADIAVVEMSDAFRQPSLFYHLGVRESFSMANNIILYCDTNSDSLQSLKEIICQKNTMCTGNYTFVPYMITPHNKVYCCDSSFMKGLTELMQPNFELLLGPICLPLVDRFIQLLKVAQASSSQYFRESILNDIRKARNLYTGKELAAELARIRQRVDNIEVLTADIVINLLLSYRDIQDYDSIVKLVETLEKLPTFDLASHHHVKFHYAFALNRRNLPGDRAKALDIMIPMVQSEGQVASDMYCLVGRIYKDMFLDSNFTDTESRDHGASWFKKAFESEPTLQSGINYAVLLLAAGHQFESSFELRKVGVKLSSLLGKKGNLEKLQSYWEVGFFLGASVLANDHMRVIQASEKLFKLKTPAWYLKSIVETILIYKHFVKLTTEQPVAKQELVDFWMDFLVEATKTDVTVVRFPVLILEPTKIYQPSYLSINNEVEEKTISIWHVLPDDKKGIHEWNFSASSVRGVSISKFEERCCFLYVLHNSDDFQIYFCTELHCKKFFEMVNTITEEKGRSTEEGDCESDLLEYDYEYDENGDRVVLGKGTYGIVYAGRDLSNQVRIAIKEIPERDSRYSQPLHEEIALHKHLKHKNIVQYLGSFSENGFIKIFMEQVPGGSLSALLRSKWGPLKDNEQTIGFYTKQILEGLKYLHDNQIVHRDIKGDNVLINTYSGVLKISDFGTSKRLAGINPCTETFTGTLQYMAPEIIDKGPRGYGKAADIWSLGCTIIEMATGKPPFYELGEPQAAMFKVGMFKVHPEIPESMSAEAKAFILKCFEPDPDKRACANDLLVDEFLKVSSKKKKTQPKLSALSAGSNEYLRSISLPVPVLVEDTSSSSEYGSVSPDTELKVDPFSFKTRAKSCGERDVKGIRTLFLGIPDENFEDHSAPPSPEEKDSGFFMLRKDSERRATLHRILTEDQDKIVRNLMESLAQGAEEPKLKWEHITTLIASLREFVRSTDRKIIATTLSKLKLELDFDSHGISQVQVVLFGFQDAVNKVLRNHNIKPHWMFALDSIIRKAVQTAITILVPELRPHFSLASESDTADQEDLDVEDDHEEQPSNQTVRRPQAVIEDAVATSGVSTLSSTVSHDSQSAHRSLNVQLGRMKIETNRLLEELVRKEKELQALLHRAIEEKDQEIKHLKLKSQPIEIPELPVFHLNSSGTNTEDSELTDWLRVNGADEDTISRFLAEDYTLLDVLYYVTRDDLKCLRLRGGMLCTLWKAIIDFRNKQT

[14] = target: Nitric oxide synthase, inducible (Homo sapiens) (UniProt P35228); assay: Inhibition of iNOS at 10 uM
Chain of Nitric oxide synthase, inducible (Homo sapiens) (P35228 whole entry): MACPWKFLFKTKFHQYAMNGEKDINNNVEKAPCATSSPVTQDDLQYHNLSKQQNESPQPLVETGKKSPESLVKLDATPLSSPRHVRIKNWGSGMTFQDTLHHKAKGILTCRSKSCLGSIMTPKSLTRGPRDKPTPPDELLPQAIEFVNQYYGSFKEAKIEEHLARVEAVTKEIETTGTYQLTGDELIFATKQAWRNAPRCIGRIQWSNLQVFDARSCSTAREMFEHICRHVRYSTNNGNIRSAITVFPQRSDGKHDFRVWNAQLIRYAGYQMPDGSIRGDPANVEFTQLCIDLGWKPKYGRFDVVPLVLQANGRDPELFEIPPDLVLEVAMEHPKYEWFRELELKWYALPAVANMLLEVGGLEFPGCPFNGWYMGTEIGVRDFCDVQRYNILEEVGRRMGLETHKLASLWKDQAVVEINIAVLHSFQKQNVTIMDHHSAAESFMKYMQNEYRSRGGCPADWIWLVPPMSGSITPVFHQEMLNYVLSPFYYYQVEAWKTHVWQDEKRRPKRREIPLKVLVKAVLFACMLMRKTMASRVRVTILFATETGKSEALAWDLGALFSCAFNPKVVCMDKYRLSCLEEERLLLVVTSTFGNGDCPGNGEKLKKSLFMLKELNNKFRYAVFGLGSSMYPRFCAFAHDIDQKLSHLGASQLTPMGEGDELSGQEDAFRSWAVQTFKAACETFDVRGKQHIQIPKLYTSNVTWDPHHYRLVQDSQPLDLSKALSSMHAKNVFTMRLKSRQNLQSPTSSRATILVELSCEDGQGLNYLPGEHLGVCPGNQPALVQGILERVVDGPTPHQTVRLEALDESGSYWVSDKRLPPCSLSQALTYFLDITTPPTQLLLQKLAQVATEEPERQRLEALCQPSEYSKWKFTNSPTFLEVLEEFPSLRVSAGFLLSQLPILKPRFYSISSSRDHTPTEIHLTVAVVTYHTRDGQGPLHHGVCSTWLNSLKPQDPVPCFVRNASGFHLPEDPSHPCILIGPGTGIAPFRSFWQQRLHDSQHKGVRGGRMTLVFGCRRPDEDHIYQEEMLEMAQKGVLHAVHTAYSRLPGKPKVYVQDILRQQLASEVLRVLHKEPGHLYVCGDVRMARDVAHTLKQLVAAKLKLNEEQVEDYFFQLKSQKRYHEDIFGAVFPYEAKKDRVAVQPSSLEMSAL

Ki [1]: 165 nM | inhibition [3]: 0% | inhibition [4]: 0% | Vd [5]: 1.08 L/kg | inhibition [6]: 0% | Cmax [7]: 12100 ng/mL | inhibition [8]: 0% | inhibition [9]: 0% | Ki [10]: 160 nM | IC50 [11]: > 25000 nM | IC50 [12]: > 25000 nM | inhibition [13]: 0% | inhibition [14]: 0%
Structure (SMILES): Cc1c2c(=O)n(-c3ccccc3Cl)[nH]c2cc(=O)n1Cc1ccccn1
Activity [2]: Non-toxic
